Measured values: PMC3144539 (British Journal of Pharmacology, 2011)

Key:
[1] = tested on: 4-oxo-4-HPR formation in pooled mouse liver microsomes (MLM); assay: Effect of CYP enzyme inhibitors on 4-oxo-4-HPR formation from 4-HPR in MLM; type: in vitro ADME; details: inhibitor 10 µM, 4-HPR 25 µM, 60 min
Method in brief: (§1)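 Pooled liver microsomes (0.5 mg protein·mL−1) were preincubated 20 min at 37°C, pH 7.4 phosphate buffer, with the NADPH-generating system and a CYP2C8, 2C9 or 3A4 inhibitor or no inhibitor. Then 25 µM substrate was added for 60 min at 37°C. Acetonitrile/internal-standard quench, centrifugation, and HPLC quantitation of 4-oxo product followed. Performed in triplicate.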

CYP3A4 = details: inhibits other CYP isoforms at higher concentrations; ref Jia and Liu, 2007; cited from earlier work
[2] = tested on: 4-oxo-4-HPR formation in pooled human liver microsomes (HLM); assay: Effect of CYP enzyme inhibitors on 4-oxo-4-HPR formation from 4-HPR in HLM; type: in vitro ADME; details: inhibitor 10 µM, 4-HPR 25 µM, 60 min
Method in brief: as §1

[3] = Plasma levels in neuroblastoma patients given 4-HPR/LXS oral powder; type: in vivo; details: human, 595 mg/m2 per day
Method in brief: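 Three relapsed/refractory neuroblastoma patients received oral lipid-matrix powder, 595 mg·m−2 per day given twice daily 12 h apart. On day 6 of cycle 1, venous blood was drawn just before the morning dose and every 2 h to 8 h. Samples went into foil-wrapped heparinized tubes, were centrifuged immediately, stored at −80°C and handled in the dark. Plasma was assayed by HPLC.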

[4] = 4-HPR and 4-MPR metabolism kinetics in pooled mouse liver microsomes; type: in vitro ADME; details: pH 7.4
Method in brief: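 Pooled mouse liver microsomes at 0.5 mg protein·mL−1 with NADPH-generating solutions in 0.1 M potassium phosphate, pH 7.4, preincubated 20 min at 37°C. Substrate added at a range of concentrations and shaken 60 min at 37°C. Stopped with ice-cold acetonitrile plus internal standard, centrifuged, and supernatant analysed by reverse-phase HPLC. Michaelis–Menten constants for product formation derived.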

human cancer cell lines = details: variety of human cancer cell lines in vitro; ref Delia et al., 1993; Mariotti et al., 1994; Kalemkerian et al., 1995; Oridate et al., 1996; O'Donnell et al., 2002; cited from earlier work
[5] = Plasma levels in NOD/SCID mice given 4-HPR/LXS with or without ketoconazole; type: in vivo
Method in brief: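 NOD/SCID mice, 5–6 weeks old, were gavaged with 180 mg·kg−1 per day test compound (lipid-matrix powder slurried in water, two divided doses), alone or with ketoconazole. The dose-ranging arm was sampled 4 h after the ninth dose, the 25 mg·kg−1 arm 4 h after the fifth dose. Light-protected cardiac-puncture plasma was analysed by HPLC. Cohorts of three; mean ± SD.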

[6] = beagle dogs, single 10 mg/kg dose of the capsules; ref Liu et al., 2007; cited from earlier work
human CYP3A4 = human CYP3A4 (Homo sapiens, UniProt P08684); assay: Formation of 4-oxo-4-HPR from 4-HPR in human CYP3A4 isoenzyme microsomes; type: in vitro ADME; details: 4-HPR 10 µM, NADPH generating system
human CYP3A4, sequence (P08684 whole entry): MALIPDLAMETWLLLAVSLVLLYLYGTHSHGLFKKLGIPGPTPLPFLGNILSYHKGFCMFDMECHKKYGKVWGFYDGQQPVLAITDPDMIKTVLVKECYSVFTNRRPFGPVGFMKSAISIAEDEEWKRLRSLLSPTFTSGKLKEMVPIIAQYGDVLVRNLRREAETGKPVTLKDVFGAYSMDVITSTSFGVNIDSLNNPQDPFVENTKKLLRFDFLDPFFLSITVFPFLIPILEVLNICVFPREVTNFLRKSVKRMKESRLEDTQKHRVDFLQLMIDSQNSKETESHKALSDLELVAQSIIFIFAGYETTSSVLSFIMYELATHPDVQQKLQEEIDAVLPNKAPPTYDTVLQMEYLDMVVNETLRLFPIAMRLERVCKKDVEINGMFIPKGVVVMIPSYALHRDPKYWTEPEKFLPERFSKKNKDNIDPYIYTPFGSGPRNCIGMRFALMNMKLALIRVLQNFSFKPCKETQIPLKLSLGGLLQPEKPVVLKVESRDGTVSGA

[7] = paediatric phase I study, neuroblastoma patients; ref Villablanca et al., 2006; cited from earlier work
[8] = Plasma levels in nu/nu mice given 4-HPR/LXS with or without ketoconazole; type: in vivo, athymic nude (nu/nu) mice
Method in brief: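 Athymic nude mice, 5–6 weeks old, were gavaged with test compound in lipid-matrix powder slurried in sterile water, 180 mg·kg−1 per day in two divided doses, alone or with ketoconazole at increasing doses. Killed 4 h after the ninth dose. Plasma from isoflurane cardiac-puncture blood, collected in the dark, was analysed by HPLC. Three mice per condition; mean ± SD.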

| Compound | Reduction of 4-oxo-4-HPR formation from 4-HPR alone [1] | Concentrations at which specific for CYP3A4 (CYP3A4) | Reduction of 4-oxo-4-HPR formation from 4-HPR alone [2] | concentration at 0 h [3] | concentration at 2 h [3] | concentration at 4 h [3] | concentration at 6 h [3] | concentration at 8 h [3] | Km at 60 min [4] | Concentrations exhibiting cytotoxic activity (human cancer cell lines) | Increase of plasma level over control (4-HPR without ketoconazole) ([5]; + ketoconazole 18.75 mg/kg, P < 0.01) | Increase of plasma level over control (4-HPR without ketoconazole) ([5]; + ketoconazole 25 mg/kg, 4 h after fifth dose, Fig 4C) | Oral bioavailability [6] | 4-oxo-4-HPR concentrations formed from 4-HPR (human CYP3A4) | Maximum tolerated dose [7] | concentration at 4 h ([8]; athymic nude (nu/nu), mouse, plasma, oral, 180 mg/kg per day) | Increase of plasma level over control (4-HPR without ketoconazole) ([8]; nu/nu mice, + ketoconazole 75 mg/kg, P < 0.01) |
| --- | --- | --- | --- | --- | --- | --- | --- | --- | --- | --- | --- | --- | --- | --- | --- | --- | --- |
| OC(Cn1cncn1)(Cn1cncn1)c1ccc(F)cc1F [fluconazole] | 40.9% |  |  |  |  |  |  |  |  |  |  |  |  |  |  |  |  |
| CC(=O)N1CCN(c2ccc(OCC3COC(Cn4ccnc4)(c4ccc(Cl)cc4Cl)O3)cc2)CC1 (stereo not drawn) [ketoconazole] | 96.5% | up to 1 µM | 33.7% |  |  |  |  |  |  |  |  |  |  |  |  |  |  |
| CC1=C(/C=C/C(C)=C/C=C/C(C)=C/C(=O)Nc2ccc(O)cc2)C(C)(C)CCC1 [4-HPR, N-(4-hydroxyphenyl)retinamide] |  |  |  | 7.04 ± 4.75 µM | 9.69 ± 7.3 µM | 12.8 µM | 13.1 ± 8.5 µM | 8.55 ± 6.42 µM | 25.8 µM | 1 to 10 µM | 3.4 fold | twofold | approximately 16% | increased in a time-dependent manner | 2450 mg·m^−2 per day | 14.5 µM | 2.2 fold |
